What all share (type): functional
The species named for assay [1] is Cavia porcellus. Description: Compound was evaluated in vitro by SDT (Schultz-Dale Test) against isolated guinea pig lung strips repeatedly challenged with antigen in the presence of an antihistamine (H1); b = No activity at a concentration 30 uM.
The species entered for assay [2] is Cavia porcellus. In words: Compound was evaluated in vitro by SDT (Schultz-Dale Test) against isolated guinea pig lung strips repeatedly challenged with antigen in the presence of an antihistamine (H1) at a concentration 30 uM; i = No significant activity at 1.0 uM.
Assay [3] is filed under the species Cavia porcellus. Description: In vitro Schultz-Dale Test against isolated guinea pig lung strips repeatedly challenged with antigen in the presence of an antihistamine (H1) at a concentration 30 uM.
The species named for assay [4] is Cavia porcellus. In words: Compound was evaluated in vitro by SDT (Schultz-Dale Test) against isolated guinea pig lung strips repeatedly challenged with antigen in the presence of an antihistamine (H1) at a concentration 10 uM.
Assay [5] is filed under the species Cavia porcellus. In words: Compound was evaluated in vitro by SDT (Schultz-Dale Test) against isolated guinea pig lung strips repeatedly challenged with antigen in the presence of an antihistamine (H1); c = No activity at a concentration 30 uM.
For assay [6], the species on record is Cavia porcellus. In words: Compound was evaluated in vitro by SDT (Schultz-Dale Test) against isolated guinea pig lung strips repeatedly challenged with antigen in the presence of an antihistamine (H1) at a concentration […]. The method in brief:
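Lung strips in Tyrode's pH 7.4, 37 °C, with mepyramine 1 µM, at 300 mg base-line tension. Drug in 0.2% NaHCO3 is added 15 min before the ovalbumin bolus. Percent inhibition is taken against the tissue's prior control contraction, usually on four or more tissues. IC50 by linear regression.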

The results in this text go back to ChEMBL document CHEMBL1122537, “Acidic furo[3,2-b]indoles. A new series of potent antiallergy agents” (J Med Chem, 1984).

Regarding `COC(=O)c1oc2c3ccccc3n(-c3ccccc3)c2c1OC`, the inhibition result in assay [1] is “No activity”.

As to `CCCCCCCCCOc1c(C(=O)Nc2nn[nH]n2)oc2c3ccccc3n(-c3ccccc3)c12`, the half-maximal inhibitory concentration (IC50) entry in assay [2] was “No significant activity”.

As for `CCOc1c(-c2nn[nH]n2)oc2c3ccccc3n(-c3ccccc3)c12`, in assay [3], the 50% inhibitory concentration (IC50) came out at 3200 nM.

In the case of `COC(=O)c1oc2c3cc(OC)ccc3n(-c3ccccc3)c2c1OC`, the inhibition at 10 µM in assay [4] came to 23%.

With `CCOc1c(C(=O)O)oc2c3cc(OC)ccc3n(-c3ccccc3)c12`, the IC50 in assay [3] turned out to be 4300 nM.

For the molecule `COc1ccc2c(c1)c1oc(C(=O)Nc3nn[nH]n3)c(OC)c1n2-c1ccccc1`, the IC50 in assay [3] is 900 nM.

For `CCCc1c(OCC(O)COc2ccc3c(=O)cc(C(=O)O)oc3c2CCC)ccc(C(C)=O)c1O` (stereo unspecified) [FPL-55712], the IC50 in assay [3] is 2400 nM.

Turning to `CCOc1c(-c2nn[nH]n2)oc2c3cc(OC)ccc3n(-c3ccccc3)c12`, the IC50 in assay [3] was 1700 nM.

Regarding `CC(C)Oc1c(C(=O)Nc2nn[nH]n2)oc2c3ccccc3n(-c3ccccc3)c12`, the IC50 in assay [3] came to 60 nM.

On to `CCOc1c(C(=O)Nc2nn[nH]n2)oc2c3cc(OC)ccc3n(-c3ccccc3)c12`, for which, in assay [3], the half-maximal inhibitory concentration (IC50) turned out to be 2200 nM.

On to `COc1ccc2c(c1)c1oc(C(=O)Nc3nn[nH]n3)c(OC(C)C)c1n2-c1ccccc1`, for which, in assay [3], the concentration for half-maximal inhibition (IC50) is 2800 nM.

Turning to `CCCc1c2c(c(O)c3c(=O)cc(C(=O)O)oc13)CCCC2` [PROXICROMIL], the IC50 in assay [3] is 6300 nM.

Turning to `CCOc1c(C(=O)O)oc2c3ccccc3n(-c3ccccc3)c12`, the half-inhibitory concentration (IC50) in assay [3] is 3200 nM.

Regarding `COc1ccc2c(c1)c1oc(C(=O)O)c(OC)c1n2-c1ccccc1`, in assay [3], the IC50 worked out at 2800 nM.

`CCOc1c(C(=O)Nc2nn[nH]n2)oc2c3ccccc3n(-c3ccccc3)c12`: the half-maximal inhibitory concentration (IC50) in assay [3] was 200 nM.

Turning to `COc1ccc2c(c1)c1oc(-c3nn[nH]n3)c(OC)c1n2-c1ccccc1`, in assay [3], the half-maximal inhibitory concentration (IC50) amounted to 1500 nM.

For the molecule `COc1c(C(=O)O)oc2c3ccccc3n(C)c12`, the concentration for half-maximal inhibition (IC50) entry in assay [5] was “No activity”.

As for `COc1c(C(=O)Nc2nn[nH]n2)oc2c3ccccc3n(-c3ccccc3)c12`, in assay [3], the IC50 was 500 nM.

Consider `CC(C)Oc1c(C(=O)O)oc2c3ccccc3n(-c3ccccc3)c12`, for which the IC50 in assay [3] turned out to be 3700 nM.

As to `COc1c(C(=O)O)oc2c3ccccc3n(-c3ccccc3)c12`, the IC50 in assay [3] came to 4600 nM.

Take `COc1c(C(=O)Nc2nn[nH]n2)oc2c3ccccc3n(C)c12`: the half-maximal inhibitory concentration (IC50) in assay [3] stood at 21600 nM.

On to `COc1c(-c2nn[nH]n2)oc2c3ccccc3n(-c3ccccc3)c12`, for which, in assay [3], the IC50 came out at 2900 nM.

Take `O=C(O)c1cc2c(o1)c1ccccc1n2-c1ccccc1`: in assay [4], the inhibition at 10 µM came out at 33%.

Turning to `CCOc1c(C(=O)OC)oc2c3cc(OC)ccc3n(-c3ccccc3)c12`, the inhibition at 10 µM in assay [4] stood at 24%.

For `CC(C)NCC(O)c1ccc(O)c(O)c1` (stereo unspecified) [ISOPROTERENOL], in assay [6], the IC50 turned out to be 0.15 nM.

Regarding `COc1c(-c2nn[nH]n2)oc2c3ccccc3n(C)c12`, in assay [5], the IC50 result is listed as “No activity”.
